# Hits are enriched below; roughly 2.1% of the tested compounds scored in any of these assays.
# Scp1 inh: Scp-1 phosphatase inhibitors, primary screen, biochemical, colorimetric, uHTS; Carboxy-terminal domain RNA polymerase II polypeptide A small phosphatase 1 (Homo …; Recombinant Scp1, phosphopeptide, malachite green phosphate absorbance; inhibition, % at 20 µM; 340,000 compounds, 0.88% hits; AID 493091, 2011;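 active means inhibition above about 50% at 20 µM, limit read from the data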;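 further: plate controls were DMSO wells with enzyme for no effect and wells lacking enzyme for full effect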
# Target sequence (Q9GZU7 76-261 limits assumed): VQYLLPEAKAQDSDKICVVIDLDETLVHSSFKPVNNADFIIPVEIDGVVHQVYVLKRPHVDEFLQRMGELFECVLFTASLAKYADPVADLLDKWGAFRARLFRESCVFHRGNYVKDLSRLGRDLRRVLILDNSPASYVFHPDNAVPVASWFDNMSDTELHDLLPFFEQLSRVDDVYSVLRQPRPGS
#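 Times: enzyme reaction 45 min at room temperature, colour 5 min, stabilisation 30 min. Material: SCP-1 catalytic fragment, aa 76-261. Medium: Acidic Tris acetate buffer with magnesium and detergent. Signal: colorimetric free-phosphate detection, absorbance 630 nm. Read-out basis: % inhibition of SCP-1 phosphate liberation. Reagent: Phosphorylated 17-residue peptide substrate.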
# DNMT1 inh: human DNMT1 methyltransferase inhibitors, primary screen, biochemical, molecular beacon, fluorescence, HinP1I cleavage, uHTS; DNA (cytosine-5)-methyltransferase 1 (Homo sapiens), P26358; inhibition (reported as % activation of signal), % at 10 µM; 360,000 compounds, 0.83% hits; in the data active means inhibition above about 50%
# STEP block: STEP phosphatase inhibitors, primary screen, biochemical, fluorescence intensity, uHTS | Tyrosine-protein phosphatase non-receptor type 5 (Homo sapiens), P54829 | recombinant STEP, OMFP fluorogenic substrate | inhibition, % at 20 µM | 360,000 compounds, 0.25% hits;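 active means inhibition at 20 µM, scaled per plate between control wells, above about 37%, limit read from the data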;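 further: 0% = DMSO with enzyme and substrate and 100% = substrate only without enzyme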
# Target sequence (P54829 whole entry, looked up): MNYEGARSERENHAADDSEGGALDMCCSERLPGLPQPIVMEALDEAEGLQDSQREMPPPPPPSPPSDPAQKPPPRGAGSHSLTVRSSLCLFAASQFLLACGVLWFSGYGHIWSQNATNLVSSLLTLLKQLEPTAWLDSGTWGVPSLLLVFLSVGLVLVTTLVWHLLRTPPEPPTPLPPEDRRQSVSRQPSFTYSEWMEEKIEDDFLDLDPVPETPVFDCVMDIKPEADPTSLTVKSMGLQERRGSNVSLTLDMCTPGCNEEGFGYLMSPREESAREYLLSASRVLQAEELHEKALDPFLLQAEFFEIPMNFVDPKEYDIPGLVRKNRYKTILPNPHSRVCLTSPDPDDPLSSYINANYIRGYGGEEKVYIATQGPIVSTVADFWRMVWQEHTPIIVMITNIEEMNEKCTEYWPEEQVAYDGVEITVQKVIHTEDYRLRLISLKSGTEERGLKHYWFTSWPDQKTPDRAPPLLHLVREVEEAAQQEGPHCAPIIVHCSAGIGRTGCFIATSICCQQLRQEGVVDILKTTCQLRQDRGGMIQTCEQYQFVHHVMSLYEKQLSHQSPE
#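 Measure: Control-normalized % inhibition with plate pattern correction | Test system: STEP phosphatase, cell-free reaction | Medium: pH 6.0 Bis-Tris with DTT and Tween 20 | Technique: Fluorescence, 480/540 nm | Times: Reaction 20 min, ambient temperature | Doses: Single compound dose of 20 µM, 1% DMSO final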
# GRK2 inh: compounds blocking aptamer binding on GRK2 – biochemical, human GRK2, bead flow cytometry, HTS, primary screen | AID 488847, 2010 | FAM-aptamer displacement from GRK2 | Beta-adrenergic receptor kinase 1 (Homo sapiens), P25098 | inhibition of aptamer binding, % at 10 µM | 330,000 compounds, 0.59% hits;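 active means inhibition of aptamer binding above 40%, roughly 3 SD of noise, on plates passing a quality check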;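 further: median bead fluorescence of bound FAM aptamer so fluorescent compounds give negative values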
# LMPTP inh: LMPTP phosphatase inhibitors, primary screen, biochemical, fluorescence intensity, uHTS | Low molecular weight phosphotyrosine protein phosphatase (Homo sapiens), P24666 | recombinant LMPTP-A, OMFP fluorogenic substrate | inhibition, % at 20 µM | 360,000 compounds, 0.22% hits | AID 651560, 2012;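 active means compounds that cut the enzyme signal by at least half of the control window in the single-dose screen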;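 further: plate controls were DMSO wells with enzyme plus substrate for no effect and substrate without enzyme for full effect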
#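 Test system: LMPTP-A phosphatase enzyme. Amount: LMPTP-A at 0.625 nM final in the reaction. Reagent: OMFP substrate, 400 µM final. Times: 50 min at room temperature. Signal: endpoint fluorescence intensity from OMFP dephosphorylation. Read-out basis: % inhibition. Benchmarks: no-enzyme and uninhibited controls.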
# SUMO1-SIM PPI: modulators of SUMO1 protein-protein interactions, primary screen, biochemical, uHTS; inhibition, % at 20 µM; SUMO1 binding to a labelled peptide, TR-FRET, 1 h; Small ubiquitin-related modifier 1 (Homo sapiens), P63165; AID 602429, 2012; 360,000 compounds, 0.33% hits; in the data active means inhibition above about 37%
# GRK2 inh confirm: GRK2 aptamer-displacing inhibitors, retest, confirmation, biochemical, cherry pick 1, bead flow cytometry; AID 504451, 2011; 2,000 compounds, 4% hits; aptamer displacement, % at 10 µM; shares compounds with GRK2 inh; bead-bound GRK2, FAM-aptamer displacement;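 active means aptamer displacement above 40%, near three times the noise of non-fluorescent compounds, on plates passing quality checks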;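 further: negative values mostly reflect intrinsic compound fluorescence rather than true enhancement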
# FAM quench CP1: counter-screen for GRK2 aptamer inhibitors: fluorescent aptamer quenchers | shares compounds with GRK2 inh | Carboxyfluorescein RNA aptamer on beads, flow cytometry quenching; stronger effect = lower value | fluorescence response (% of DMSO), % at 10 µM | 2,000 tested, under 10 active | AID 504580;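 active means compounds that quench the bead-bound fluorescent RNA probe, cutting fluorescence to under half of the solvent control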;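 further: counterscreen run without GRK2 so only probe quenching by compound is measured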
# GRK2 confirm 2: GRK2 aptamer-displacing inhibitors, hit retest, confirmation, biochemical, cherry pick 2, bead flow cytometry; shares compounds with GRK2 inh; bead-bound GRK2, FAM-aptamer displacement; inhibition of aptamer binding, % at 10 µM; 360 tested, under 10 active;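 active means inhibition of aptamer binding above 40%, about triple the noise seen with nonglowing compounds, on plates passing quality control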;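 further: negative values mostly come from compounds that fluoresce themselves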
# FAM quench CP2: aptamer fluorescence quenching in GRK2 counter-screen | carboxyfluorescein RNA aptamer beads, flow cytometry quenching; stronger effect = lower value | 360 tested, under 10 active | fluorescence response vs DMSO, % at 10 µM | shares compounds with GRK2 inh;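 active means response vs DMSO under 50%, meaning signal dropped by over half, treated as fluorescence quencher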;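 further: labelled aptamer on streptavidin beads without GRK2 as a quench counter-screen; 100% = bead fluorescence of DMSO wells and lower means quenching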
# * marks the source's active call; other numbers are inactive results; nt = no result given.
SMILES,Scp1 inh,DNMT1 inh,STEP block,GRK2 inh,LMPTP inh,SUMO1-SIM PPI,GRK2 inh confirm,FAM quench CP1,others
OC(c1cccnc1)c1nc(-c2ccc3c(c2)OCO3)cs1 (centres undefined),nt,0,-1,nt,0,-4,nt,nt,
CCn1c(CN2CCN(c3ccc(OC)cc3)CC2)nc2cc(S(=O)(=O)N(C)C)ccc21,-7,-1,1,2,2,7,nt,nt,
COc1ccc(NC(=O)Cc2ccc(Cl)cc2)cc1NC(=O)c1ccco1,-9,-12,-8,70*,1,5,-7,95,
CCCCOCCCNC(=O)C[C@@H]1C[C@@]2(C(=O)OC)CCCCC=C2N(Cc2cccc3ccccc23)C1=O,nt,nt,nt,nt,0,4,nt,nt,
NCCCC[C@H]1NC(=O)[C@H](CCC(=O)O)NC(=O)c2cc([N+](=O)[O-])cc(I)c2OCC[C@@H](C(N)=O)NC1=O,91*,nt,nt,56*,nt,nt,37,102,
C/C(=N\Nc1ccccn1)c1ccc(S(=O)(=O)NCc2ccco2)cc1,-2,-5,3,3,0,-1,nt,nt,
O=C1NC(Cc2ccc(O)cc2)c2nc3ccc(Br)cc3c(=O)n2-c2ccc(Cl)cc21 (centres undefined),nt,nt,nt,2,nt,nt,nt,nt,
COc1ccc(-c2ccc3c(c2)C2CC3CCN2)cc1 (centres undefined),0,4,2,nt,-2,-2,nt,nt,
O=C(c1cnc(Cc2c[nH]c3ccccc23)c(I)c1)N1CCOCC1,nt,-13,0,nt,1,-4,nt,nt,
CC1(c2nnnn2-c2ccc3c(c2)OCCO3)CCC(=O)N1CC(F)(F)F (centres undefined),nt,nt,nt,nt,0,0,nt,nt,
COc1ccccc1CNC(=O)C(=O)NCC1OCCN1S(=O)(=O)c1ccc2c(c1)OCCO2 (centres undefined),-12,0,-4,41*,-2,0,-2,100,
CCOc1cc(/C=C2\SC(=NC)N(C)C2=O)c(Br)cc1OC(C)=O,-1,7,0,74*,1,-9,0,92,
COc1cccc(NC(=O)C(C)NS(=O)(=O)c2ccc(Br)cc2)c1 (centres undefined),-2,3,-5,41*,-3,2,nt,nt,GRK2 confirm 2=-10;FAM quench CP2=99
CCCCCC(=O)Nc1cc(S(=O)(=O)N2CCCCC2)ccc1N1CCCCC1,-1,-2,6,nt,6,-1,nt,nt,
Cc1oc(-c2ccccc2F)nc1CN1CCC(C(=O)NC2CCCc3ccccc32)CC1 (centres undefined),-1,-2,0,0,-1,4,-1,94,
Cc1cc(NC(=O)CCS(=O)(=O)c2ccc3c(c2)NC(=O)C(C)S3)ccc1Br (centres undefined),5,-3,4,3,1,8,nt,nt,GRK2 confirm 2=19;FAM quench CP2=102
O=C(CSc1nc2sc3c(c2c(=O)n1-c1ccccc1)CCCC3)NCc1ccco1,10,32,3,0,0,0,nt,nt,
COc1ccc(Cl)cc1-c1cc(C(=O)NCc2cccs2)[nH]n1,nt,5,0,nt,1,3,nt,nt,
O=c1[nH]c(Nc2ccc(F)cc2)cc2ccccc12,-2,49,10,23,9,32,nt,nt,
Cc1cccc(NC(=O)CCCCCN2C(=O)[C@@H]3Cc4ccccc4CN3C2=O)c1,-5,-2,4,0,0,2,-1,98,
CC(=O)Nc1nc(-c2ccccc2)cc(-c2ccco2)c1C#N,-10,1,0,80*,0,-22,-4,99,
CCCc1nnc(NC(=O)CCS(=O)(=O)c2ccccc2)s1,17,14,4,13,-1,1,18,99,
COc1ccc(CC(=O)Nc2ccc(-c3nc4cc(C)ccc4o3)c(O)c2)cc1OC,-1,47,6,71*,13,-57,-21,109,
Nc1cc2c(cc1Br)-c1ccccc1C2=NO,7,3,-4,nt,2,-15,nt,nt,
CC1CCN(S(=O)(=O)c2ccc(C(=O)OC(C)C(=O)NC3CCCCC3C)cc2)CC1 (centres undefined),0,8,4,0,14,4,-23,98,
SMILES,Scp1 inh,DNMT1 inh,STEP block,GRK2 inh,LMPTP inh,SUMO1-SIM PPI,GRK2 inh confirm,FAM quench CP1,others
CCc1nc2ccc(C(=O)NC(C)(C)C)cn2c1N(CC)Cc1cccc(Br)c1,nt,-1,1,nt,-5,-10,nt,nt,
N#Cc1c(N)[nH]c(C(=O)c2ccccc2)c1-c1ccccc1Br,nt,nt,nt,nt,1,-7,nt,nt,
COc1cc2c(cc1NC(=S)NC(=O)/C=C/c1ccc(OC)c(OC)c1)oc1ccccc12,-1,3,-2,nt,3,-3,nt,nt,
Cc1ccc(CNC(=O)CSc2ccsc2[N+](=O)[O-])cc1,0,1,0,0,-1,-14,nt,nt,
COc1ccc(N=Cc2nc(-c3ccccc3)oc2OC(C)=O)cc1,-5,-5,11,73*,-1,-1,1,97,
COc1cc([N+](=O)[O-])cc2sc(NC(C)=O)nc12,12,0,0,66*,-1,-37,0,95,
Cc1nnc(NC(=O)c2ccc(Br)o2)s1,-7,2,-1,85*,-1,-1,-2,105,
COC(=O)c1ccccc1N1C(=O)[C@@H]2C(c3ccc(F)cc3)=NO[C@@H]2C1=O,-11,1,-1,0,-1,1,nt,nt,GRK2 confirm 2=0;FAM quench CP2=101
COc1ccc(NC(=O)CCS(=O)(=O)c2cccc3nonc23)c(OC)c1,8,-1,2,1,0,-26,nt,nt,GRK2 confirm 2=-6;FAM quench CP2=100

# Screening results (PubChem)
